Experimental data collected from several papers.
Compare with care: the assays were run in different laboratories.
Cell line: MCF7
Observed: cell growth or viability

| Structure (SMILES) | method | tested at | time | measurement | result |
| --- | --- | --- | --- | --- | --- |
| C/C=C(/C)C(=O)O[C@@H]1[C@H](OC(C)=O)c2c(ccc3ccc(=O)oc23)OC1(C)C | WST-1 | – | – | IC50 | 39.1 µM |
| O=c1[nH]cc(F)c(=O)[nH]1 | crystal violet | – | 72 h | CC50 | 641 µM |
| COc1cc(O)c(CC=C(C)C)c2c1C(=O)CC(c1ccc(O)cc1)O2 (stereo not drawn) | MTT | – | 48 h | IC50 | > 100 µM |
| COc1cc2c(OC)nc3c4cc5c(cc4cc(OC(C)=O)c3c2cc1OC)OCO5 | MTT | – | – | GI50 | 4.5 µM |
| COc1ccc(-c2nc3ncccn3c2NC(C)(C)CC(C)(C)C)cc1O | MTT | 25 µM | 48 h | viability | 65.3% |
| O=C(Nc1ccccc1OS(=O)(=O)c1ccc(F)cc1)c1ccc2ncccc2c1 | MTT | 100 µM | 24 h | viability | 85.6% |
| CC(C)(C)CC(C)(C)Nc1c(-c2cccnc2)nc2ncccn12 | MTT | 25 µM | 48 h | viability | 93.9% |
| COc1cccc2c1C(=O)c1c(O)c3c(c(O)c1C2=O)C[C@@](O)(C(=O)CO)C[C@@H]3O[C@H]1C[C@H](N)[C@H](O)[C@H](C)O1 | MTT | – | 48 h | IC50 | 0.8 µM |
| CC1(C)CC[C@]2(C)CC[C@]3(C)[C@H]4CC=C5[C@@H](CC[C@H](O)C5(C)C)[C@]4(C)CC[C@@]3(C)[C@@H]2C1 | WST-1 | – | – | IC50 | 28.4 µM |
| C=C(C)[C@H](CC=C(C)C)Cc1c(O)cc(O)c2c1O[C@H](c1ccccc1O)CC2=O | MTT | – | 48 h | IC50 | 21.3 µM |
| CC(C)(C)CC(C)(C)Nc1c(-c2cccc(C#N)c2)nc2ncccn12 | MTT | 25 µM | 48 h | viability | 73.6% |
| COC(=O)[C@]1(O)C[C@@H](O)[C@@H](O)[C@H](OC(=O)/C=C/c2ccc(O)c(O)c2)C1 | WST-1 | – | – | IC50 | 10.2 µM |
| COc1cccc2c1C(=O)c1c(O)c3c(c(O)c1C2=O)C[C@@](O)(C(=O)CO)C[C@@H]3O[C@H]1C[C@H](N)[C@H](O)[C@H](C)O1 | MTT | 10 µM | 24 h | viability | 11.8% |
| C=C(C)[C@H](CC=C(C)C)Cc1c(O)cc(OC)c(C(=O)/C=C/c2ccc(O)cc2O)c1O | MTT | – | – | IC50 | 23 µM |
| COc1cc2c(OC)nc3c4cc5c(cc4cc(OCCN4CCC(N6CCCCC6)CC4)c3c2cc1OC)OCO5 | MTT | – | – | GI50 | 12 µM |
